# bCat KO growth = primary screen for growth suppressors in beta-catenin knockout HCT116 cells (colon tumor, human). HCT116 beta-catenin knockout viability, CellTiter-Glo, 60 h; active compounds read low. viability, % at 10 µM. 1.5% of 140,000 active;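 active means viability at or under a set limit, the compound median less 4 SD, cut at about 6% in these data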;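 further: 0% = Hyamine 1622 control at 20 µM and 100% = untreated cell control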
# HUVEC prolif 384 = inhibitors of HUVEC proliferation, primary screen, cell-based, 384-well; CellTiter-Glo luminescence, 72 h; active compounds read low; viability, % at 10 µM (by protocol); 1.1% of 86,000 active; AID 648, 2007;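 active means viability at or below 30%; inactive means viability above 30%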;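 further: 100% = median luminescence of DMSO-only cell control wells on each plate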
# H69AR growth 86K = proliferation blockers of H69AR lung cancer cells, primary screen, cell-based, human, 86K library | H69AR lung tumor viability, ATP luminescence, 72 h; active compounds read low | viability, % at 10 µM | 6% of 85,000 active;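 active means viability at or below 40%; inactive means viability above 40%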;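 further: multidrug resistant small cell line overexpressing MRP-1 efflux transporter; 100% = mean luminescence of untreated control wells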
# Lung fibro prol = antiproliferative effect on LL 47 fibroblasts – human, LL 47 cells, CellTiter-Glo luminescence, primary screen; 1.1% of 85,000 active; LL 47 human lung fibroblast viability, ATP luminescence; active compounds read low; viability, % at 10 µM;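 active means viability at or below 50% in the single dose screen; inactive means viability above 50%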;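 further: compound exposure lasted 72 h before the ATP readout; 100% = median luminescence of untreated cell-only wells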
#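 Test system: LL 47 human lung fibroblasts / Quantity: 1,150 cells in each well / Medium: IMEM growth medium with 15% fetal bovine serum / Incubation: 72 h compound exposure at 37 °C after overnight plating / Detection: CellTiter-Glo luminescence measuring cellular ATP / Read-out: % viability versus median cells-only luminescence / Benchmarks: cell-only wells, no compound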
# PTEN del growth = growth suppression of PTEN-null HCT116, primary screen, cell-based, CellTiter-Glo; 1.2% of 140,000 active; HCT116 PTEN-null viability, 60 h; active compounds read low; AID 827, 2007; viability, % at 10 µM;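 active means viability at or below a set limit, 4 SD under the median of all tested compounds, cut at about 3.7% in these data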;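 further: PTEN knockout HCT116 line with beta catenin targeted HCT116 as companion control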
# * marks the source's active call; other numbers are inactive results; nt = not tested or not shown. Many of the other results were omitted from the sample, so hits are more common in it than they were.
SMILES,bCat KO growth,HUVEC prolif 384,H69AR growth 86K,Lung fibro prol,PTEN del growth
CN(c1ccccc1)S(=O)(=O)c1ccc(C(=O)Nc2nnc(-c3ccc(F)cc3)o2)cc1,17,2.0*,34*,71,12
O=C1C2C3C=CC([C@@H]2C(=O)N1C1CCCCC1)[C@H]1C(=O)N(C2CCCCC2)C(=O)C31 (stereo partly specified),94,105,88,90,90
COCCn1c(N)c(S(=O)(=O)c2cccs2)c2nc3ccccc3nc21,96,99,73,98,89
O=C(c1ccco1)N1CCN(c2ccccc2F)CC1,101,98,103,109,99
CCCOc1ccccc1-n1sc2c(c1=S)-c1cc(OC)cc3c1N(C(=O)C3=O)C2(C)C,46,47,1.5*,74,3.0*
COc1ccc(CNC(=O)CSc2nnc3c(Cl)cc(C(F)(F)F)cn23)cc1OC,98,nt,nt,nt,86
CS(=O)(=O)N(Cc1ccccc1Cl)c1ccc(C(=O)NCc2ccccn2)cc1,92,nt,nt,nt,97
CCCCNS(=O)(=O)c1ccc2nc(SCC(=O)Nc3sccc3C#N)[nH]c2c1,47,50,21*,94,54
O=C(/C=C/c1ccccc1)c1ccc2c3c(cccc13)CC2,1.4*,nt,nt,nt,1.8*
Cc1cc(NCCCO)n2c(nc3ccccc32)c1C#N,104,nt,nt,nt,98
O=C(CCl)N(c1ccc(Cl)cc1)c1c[nH]c2ccccc12,1.7*,3.9*,1.1*,2.4*,1.8*
O=C(Cc1ccccc1)NCC(=O)OCC(=O)c1ccc(OC(=O)c2ccccc2)cc1,89,nt,nt,nt,95
COC(=O)C1CCN(c2nc3ccccc3nc2C(C#N)C(=O)NCCc2ccccc2)CC1 (stereo unspecified),66,64,57,82,74
Cc1nn(-c2ccccc2)c(C)c1C(=O)OCC(=O)N1c2ccccc2NC(=O)C1(C)C,64,76,17*,94,57
CN(C)c1ccc(/C=c2/sc3n(c2=O)NC2(c4ccccc4)N(C)C(=O)N(C)C2(c2ccccc2)N=3)cc1 (stereo unspecified),83,nt,nt,nt,100
O=C(CN(C(=O)CSc1nc2ccccc2o1)c1ccccc1)NC1CCCCC1,92,nt,nt,nt,85
O=C(N/N=C/c1c(Cl)cccc1Cl)c1ccc(F)cc1,98,nt,nt,nt,92
COc1ccccc1/C=C/C(=O)c1ccc(Cl)cc1,25,nt,nt,nt,15
CCOC(=O)C1=C(C)Nc2ncnn2C1/C=C/c1ccccc1 (stereo unspecified),81,81,23*,75,73
O=C1CC(c2cccs2)c2cc3c(cc2N1)OCCO3 (stereo unspecified),76,95,18*,94,69
Cc1cc(NC(=O)CSc2nc(C3CCCCC3)nc3ccccc23)no1,83,100,20*,82,85
CCCCc1c(C)c(C#N)c2[nH]c3ccccc3n2c1=O,70,68,18*,92,66
CCc1ccc(N2CC(C(=O)OCC(=O)Nc3cc(C)on3)CC2=O)cc1 (stereo unspecified),107,104,37*,nt,106
O=C(/C(=C\c1ccccc1)c1nc2ccccc2[nH]1)c1ccc(Cl)cc1,2.2*,nt,nt,nt,1.9*
CC1CC1C(=O)Nc1nc(-c2cccs2)c(-c2cccs2)s1 (stereo unspecified),64,nt,nt,nt,64
SMILES,bCat KO growth,HUVEC prolif 384,H69AR growth 86K,Lung fibro prol,PTEN del growth
Fc1cccc(NC(=S)NCCN2CCOCC2)c1,100,nt,nt,nt,97
COc1cc(/C=C/c2ccc3cccc(OC)c3n2)c(OC(C)=O)c([N+](=O)[O-])c1,67,15*,6.1*,94,65
Cc1cc(C(=O)CSc2nnc(NCc3ccccc3)s2)c(C)n1C,38,66,32*,63,41
Cc1ccc(Oc2ccc(-c3nnc(-c4ccccc4)o3)cc2[N+](=O)[O-])cc1C,89,nt,nt,nt,88
O=c1[nH][nH]c(-c2ccccc2O)c1C(C[N+](=O)[O-])c1ccc(Cl)cc1Cl (stereo unspecified),36,nt,nt,nt,58
CCOc1ccc2nc(SCC(=O)N3CCCCCC3)c(C#N)cc2c1,95,91,38*,nt,88
COc1ccc(-c2nc3oc4cc(OC)ccc4c(=O)c3c(=O)n2Cc2ccco2)cc1,87,102,3.8*,100,80
CC(=O)OCC(=O)Nc1ccc(C(C)=O)cc1,93,97,39*,101,83
Cc1cc(N2C(=O)C3C4CC(C(Br)C4Br)C3C2=O)no1 (stereo unspecified),98,nt,nt,nt,97
CC(=O)Nc1ccc2nc(-c3cccs3)[nH]c2c1,89,106,90,110,93
Cc1nc2c(C(=O)NCCC(C)C)c[nH]n2c(=O)c1Cc1ccccc1F,91,12*,46,102,76
O=C(COC(=O)c1cc([N+](=O)[O-])ccc1NCc1ccccc1)NCc1ccccc1Cl,80,nt,nt,nt,80
COc1ccc(C(CCNCc2ccccc2)c2ccc(F)cc2)cc1 (stereo unspecified),2.0*,nt,nt,nt,2.4*
CCN(CC)CC(=O)Nc1ccc2c(c1)Nc1ccccc1CC2,31,34,4.0*,77,31
C/C=N/NC(=O)CCNC(=O)c1ccccc1,93,nt,nt,nt,96
COc1cc(C(=O)Oc2cccc(C=O)c2)cc(OC)c1OC,53,73,25*,86,65
CN1CC=C2C(C#N)=C(N)C(C#N)(C#N)[C@H](c3cccs3)[C@H]2C1,76,91,35*,85,78
CCOC(=O)c1nn(-c2ccccc2)c(C#N)c1NC(=O)c1nn(CC)cc1Br,87,85,69,96,86
COc1ccc(CN(C(C)=O)c2cccc(C)c2C)cc1,35,58,19*,82,37
CCc1nnc(NC(=O)c2ccc(S(=O)(=O)N3CCCc4ccccc43)cc2)o1,18,58,20*,67,14
COc1cc(-c2nc(-c3ccccc3)c(-c3ccc(F)cc3)[nH]2)cc2c1OCO2,68,nt,nt,nt,76
CCOc1ccc(S(=O)(=O)Nc2ccccc2SC)cc1,78,80,31*,85,68
CN1CCN(Cc2nc3ccccc3c(=O)n2Cc2nc(-c3ccc([N+](=O)[O-])cc3)cs2)CC1,0.8*,nt,nt,nt,0.5*
c1cncc(Nc2nc(-c3ccncc3)cs2)c1,92,85,61,97,85
COc1ccc(-c2cc(C(=O)N3CCN(c4ncccn4)CC3)c3ccccc3n2)c(OC)c1,71,nt,nt,nt,59

# Screening data from PubChem.
